Reference: ChEMBL document CHEMBL5674890, “Selective inhibition of CBP/p300 HAT by A-485 results in suppression of lipogenesis and hepatic gluconeogenesis” (Cell Death Dis, 2020)
Calls of active or inactive are those of the source. The rule behind the calls is not given here.

Key:
Hepatocyte [1] = assay: Inhibition of glucogenesis in mouse primary hepatocytes stimulated with 100 uM 8-Br-cAMP assessed as effect on PGC1alpha protein expression at 3 uM measured after 12 hrs by western blot analysis; format: functional, cell-based
Summary of the method: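 Primary mouse hepatocytes incubated 12 h with 3 μM compound and 100 μM 8-Br-cAMP. Lysates western blotted for FOXO1, C/EBPα or PGC1α. Three independent experiments.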

Mus musculus [2] = assay: Inhibition of lipogenesis in C57BL/6 mouse supplemented with high-fat diet assessed as decrease in ChREBP mRNA expression at 20 mg/kg/day, ip administered for 1 week measured by RT-qPCR assay; format: functional, organism-based; settings: time 1.0 weeks
Summary of the method: (§1)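 Male C57BL/6 mice were fed high-fat diet for 14 weeks from 5 weeks of age, then injected ip with 20 mg·kg−1·day−1 for 7 days or given vehicle. Epididymal and inguinal WAT were weighed, examined by H&E, and analysed. Transcripts were measured by Trizol/SYBR Green RT-qPCR; proteins by western blot. n = 5–9; mean ± SEM.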

Mus musculus [3] = assay: Anti-obesity activity in 16 hrs fasted C57BL/6 mouse supplemented with normal chow diet assessed as decrease in blood glucose level at 20 mg/kg/day, ip administered for 1 week measured after 15 to 30 mins by pyruvate tolerance test; format: functional, organism-based; settings: time 1.0 weeks
Summary of the method: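 Normal-chow male C57BL/6 mice (8 weeks old) dosed ip at 20 mg·kg−1·day−1 for 7 days. Pyruvate tolerance test: 16 h fast, then pyruvate 2 g/kg body weight ip, blood glucose followed over time. Mean ± SEM, n = 5–9.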

Mus musculus [4] = assay: Anti-obesity activity in C57BL/6 mouse supplemented with high fat diet assessed as decrease in fasting blood glucose at 20 mg/kg/day, ip administered for 1 week; format: functional, organism-based; settings: time 1.0 weeks
Summary of the method: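 Male C57BL/6 mice fed high-fat diet for 14 weeks from 5 weeks of age, then ip 20 mg·kg−1·day−1 for 7 days. Body weight, EchoMRI lean/fat mass, and random or 16 h-fasted blood glucose recorded, as the line states.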

Adipocyte = assay: Inhibition of lipogenesis in mouse adipocytes isolated stromal vascular cells assessed as decrease in adiponectin mRNA expression measured after 24 hrs by RT-qPCR assay; format: functional, cell-based
Summary of the method: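 Stromal vascular cells from inguinal WAT of C57BL/6 mice, grown in DMEM/F12 + 10% FBS at 37 °C, 10% CO2. At confluence, induced 48 h with 5 μg/ml insulin, 1 μM dexamethasone, 0.5 mM isobutylmethylxanthine, then 6 days in 5 μg/ml insulin; fully differentiated day 8. Mature adipocytes exposed to inhibitor 24 h. Total RNA by Trizol, SYBR Green RT-qPCR; protein by western blot.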

Hepatocyte [5] = assay: Inhibition of glucogenesis in mouse primary hepatocytes stimulated with 100 uM 8-Br-cAMP assessed as decrease in FBP mRNA expression at 3 uM measured after 8 hrs by RT-qPCR assay
Mus musculus [6] = assay: Inhibition of hepatic lipogenesis in C57BL/6 mouse supplemented with normal chow diet assessed as decrease in FAS protein expression at 20 mg/kg/day, ip administered for 1 week measured by western blot analysis; format: functional, organism-based; settings: time 1.0 weeks
Summary of the method: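 Normal-chow male C57BL/6 mice, 8 weeks old, were injected ip at 20 mg·kg−1·day−1 daily for 7 days or given vehicle. Liver tissue was homogenized in lysis buffer, and FAS and ChREBP protein were assessed by western blot. n = 5–9.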

[7] = molecular target: CREB-binding protein/Histone acetyltransferase p300 (Homo sapiens) (UniProt Q09472+Q92793); assay: Inhibition of CBP/p300 in mouse primary hepatocytes stimulated with 100 uM 8-Br-cAMP assessed as decrease in FOXO1 protein expression at 3 uM in presence of 10 uM MG132; format: cell-based; settings: Primary hepatocyte
Sequence of CREB-binding protein/Histone acetyltransferase p300 (Homo sapiens) (Q09472 whole entry, looked up): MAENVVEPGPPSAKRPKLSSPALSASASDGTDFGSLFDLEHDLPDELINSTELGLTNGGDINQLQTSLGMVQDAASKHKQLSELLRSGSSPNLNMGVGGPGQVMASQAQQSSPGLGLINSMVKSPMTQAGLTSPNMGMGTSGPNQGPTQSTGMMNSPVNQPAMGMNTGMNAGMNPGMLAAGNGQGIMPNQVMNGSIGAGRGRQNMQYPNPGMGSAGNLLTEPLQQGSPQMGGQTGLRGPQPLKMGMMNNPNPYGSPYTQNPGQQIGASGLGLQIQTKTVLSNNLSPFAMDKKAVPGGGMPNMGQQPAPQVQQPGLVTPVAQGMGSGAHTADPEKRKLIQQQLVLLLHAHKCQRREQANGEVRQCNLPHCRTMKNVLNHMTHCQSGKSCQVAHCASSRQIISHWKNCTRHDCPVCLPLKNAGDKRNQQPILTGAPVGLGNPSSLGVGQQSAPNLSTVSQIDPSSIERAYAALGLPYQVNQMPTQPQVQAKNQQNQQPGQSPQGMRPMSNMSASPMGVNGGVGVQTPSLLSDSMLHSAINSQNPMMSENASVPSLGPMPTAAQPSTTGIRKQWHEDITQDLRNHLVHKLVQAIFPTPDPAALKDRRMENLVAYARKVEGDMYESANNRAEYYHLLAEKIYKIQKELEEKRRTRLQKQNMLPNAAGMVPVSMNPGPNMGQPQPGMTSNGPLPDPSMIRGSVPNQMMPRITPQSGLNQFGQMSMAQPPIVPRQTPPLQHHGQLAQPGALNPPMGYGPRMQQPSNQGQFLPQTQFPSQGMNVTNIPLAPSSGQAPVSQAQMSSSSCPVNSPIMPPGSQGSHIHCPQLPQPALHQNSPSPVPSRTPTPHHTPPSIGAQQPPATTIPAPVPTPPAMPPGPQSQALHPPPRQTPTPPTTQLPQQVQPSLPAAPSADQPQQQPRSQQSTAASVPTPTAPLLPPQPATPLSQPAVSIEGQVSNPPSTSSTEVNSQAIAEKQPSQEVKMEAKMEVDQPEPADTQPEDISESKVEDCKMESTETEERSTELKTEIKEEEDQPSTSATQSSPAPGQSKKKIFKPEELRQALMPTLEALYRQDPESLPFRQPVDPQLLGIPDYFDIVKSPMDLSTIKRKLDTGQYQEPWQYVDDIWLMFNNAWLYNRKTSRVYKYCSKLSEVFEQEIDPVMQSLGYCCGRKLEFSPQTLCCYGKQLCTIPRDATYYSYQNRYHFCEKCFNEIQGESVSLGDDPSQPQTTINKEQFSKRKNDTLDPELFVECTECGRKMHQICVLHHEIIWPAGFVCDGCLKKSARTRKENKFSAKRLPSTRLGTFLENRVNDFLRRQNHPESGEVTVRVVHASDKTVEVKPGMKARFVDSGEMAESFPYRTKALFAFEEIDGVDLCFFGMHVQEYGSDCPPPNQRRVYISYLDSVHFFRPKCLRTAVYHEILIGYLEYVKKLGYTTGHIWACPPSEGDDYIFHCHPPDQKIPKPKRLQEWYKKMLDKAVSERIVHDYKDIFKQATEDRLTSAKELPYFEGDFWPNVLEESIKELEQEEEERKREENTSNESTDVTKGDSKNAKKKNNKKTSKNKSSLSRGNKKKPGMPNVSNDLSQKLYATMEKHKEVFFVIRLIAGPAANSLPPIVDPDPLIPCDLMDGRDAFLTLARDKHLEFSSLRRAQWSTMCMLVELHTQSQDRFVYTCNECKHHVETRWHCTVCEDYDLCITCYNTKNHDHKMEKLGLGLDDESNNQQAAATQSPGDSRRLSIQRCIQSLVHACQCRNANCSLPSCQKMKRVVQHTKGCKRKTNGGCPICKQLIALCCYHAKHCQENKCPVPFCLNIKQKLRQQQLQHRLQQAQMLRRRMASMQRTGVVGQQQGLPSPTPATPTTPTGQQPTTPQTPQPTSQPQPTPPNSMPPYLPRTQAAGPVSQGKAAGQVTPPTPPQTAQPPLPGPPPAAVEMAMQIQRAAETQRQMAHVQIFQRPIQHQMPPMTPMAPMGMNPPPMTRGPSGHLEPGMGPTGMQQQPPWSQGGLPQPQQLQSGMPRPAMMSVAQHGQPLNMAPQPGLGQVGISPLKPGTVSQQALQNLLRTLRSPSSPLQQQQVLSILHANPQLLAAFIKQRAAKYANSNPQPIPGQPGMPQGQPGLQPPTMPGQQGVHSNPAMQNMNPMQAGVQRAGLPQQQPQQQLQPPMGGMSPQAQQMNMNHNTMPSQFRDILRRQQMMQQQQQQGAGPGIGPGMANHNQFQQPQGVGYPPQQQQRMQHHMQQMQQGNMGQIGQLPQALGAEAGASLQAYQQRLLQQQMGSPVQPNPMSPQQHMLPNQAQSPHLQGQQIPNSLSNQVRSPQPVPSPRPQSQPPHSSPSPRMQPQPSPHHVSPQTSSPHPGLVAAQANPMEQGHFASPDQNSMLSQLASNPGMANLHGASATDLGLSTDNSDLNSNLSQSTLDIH
Sequence of CREB-binding protein/Histone acetyltransferase p300 (Homo sapiens) (Q92793 whole entry, looked up): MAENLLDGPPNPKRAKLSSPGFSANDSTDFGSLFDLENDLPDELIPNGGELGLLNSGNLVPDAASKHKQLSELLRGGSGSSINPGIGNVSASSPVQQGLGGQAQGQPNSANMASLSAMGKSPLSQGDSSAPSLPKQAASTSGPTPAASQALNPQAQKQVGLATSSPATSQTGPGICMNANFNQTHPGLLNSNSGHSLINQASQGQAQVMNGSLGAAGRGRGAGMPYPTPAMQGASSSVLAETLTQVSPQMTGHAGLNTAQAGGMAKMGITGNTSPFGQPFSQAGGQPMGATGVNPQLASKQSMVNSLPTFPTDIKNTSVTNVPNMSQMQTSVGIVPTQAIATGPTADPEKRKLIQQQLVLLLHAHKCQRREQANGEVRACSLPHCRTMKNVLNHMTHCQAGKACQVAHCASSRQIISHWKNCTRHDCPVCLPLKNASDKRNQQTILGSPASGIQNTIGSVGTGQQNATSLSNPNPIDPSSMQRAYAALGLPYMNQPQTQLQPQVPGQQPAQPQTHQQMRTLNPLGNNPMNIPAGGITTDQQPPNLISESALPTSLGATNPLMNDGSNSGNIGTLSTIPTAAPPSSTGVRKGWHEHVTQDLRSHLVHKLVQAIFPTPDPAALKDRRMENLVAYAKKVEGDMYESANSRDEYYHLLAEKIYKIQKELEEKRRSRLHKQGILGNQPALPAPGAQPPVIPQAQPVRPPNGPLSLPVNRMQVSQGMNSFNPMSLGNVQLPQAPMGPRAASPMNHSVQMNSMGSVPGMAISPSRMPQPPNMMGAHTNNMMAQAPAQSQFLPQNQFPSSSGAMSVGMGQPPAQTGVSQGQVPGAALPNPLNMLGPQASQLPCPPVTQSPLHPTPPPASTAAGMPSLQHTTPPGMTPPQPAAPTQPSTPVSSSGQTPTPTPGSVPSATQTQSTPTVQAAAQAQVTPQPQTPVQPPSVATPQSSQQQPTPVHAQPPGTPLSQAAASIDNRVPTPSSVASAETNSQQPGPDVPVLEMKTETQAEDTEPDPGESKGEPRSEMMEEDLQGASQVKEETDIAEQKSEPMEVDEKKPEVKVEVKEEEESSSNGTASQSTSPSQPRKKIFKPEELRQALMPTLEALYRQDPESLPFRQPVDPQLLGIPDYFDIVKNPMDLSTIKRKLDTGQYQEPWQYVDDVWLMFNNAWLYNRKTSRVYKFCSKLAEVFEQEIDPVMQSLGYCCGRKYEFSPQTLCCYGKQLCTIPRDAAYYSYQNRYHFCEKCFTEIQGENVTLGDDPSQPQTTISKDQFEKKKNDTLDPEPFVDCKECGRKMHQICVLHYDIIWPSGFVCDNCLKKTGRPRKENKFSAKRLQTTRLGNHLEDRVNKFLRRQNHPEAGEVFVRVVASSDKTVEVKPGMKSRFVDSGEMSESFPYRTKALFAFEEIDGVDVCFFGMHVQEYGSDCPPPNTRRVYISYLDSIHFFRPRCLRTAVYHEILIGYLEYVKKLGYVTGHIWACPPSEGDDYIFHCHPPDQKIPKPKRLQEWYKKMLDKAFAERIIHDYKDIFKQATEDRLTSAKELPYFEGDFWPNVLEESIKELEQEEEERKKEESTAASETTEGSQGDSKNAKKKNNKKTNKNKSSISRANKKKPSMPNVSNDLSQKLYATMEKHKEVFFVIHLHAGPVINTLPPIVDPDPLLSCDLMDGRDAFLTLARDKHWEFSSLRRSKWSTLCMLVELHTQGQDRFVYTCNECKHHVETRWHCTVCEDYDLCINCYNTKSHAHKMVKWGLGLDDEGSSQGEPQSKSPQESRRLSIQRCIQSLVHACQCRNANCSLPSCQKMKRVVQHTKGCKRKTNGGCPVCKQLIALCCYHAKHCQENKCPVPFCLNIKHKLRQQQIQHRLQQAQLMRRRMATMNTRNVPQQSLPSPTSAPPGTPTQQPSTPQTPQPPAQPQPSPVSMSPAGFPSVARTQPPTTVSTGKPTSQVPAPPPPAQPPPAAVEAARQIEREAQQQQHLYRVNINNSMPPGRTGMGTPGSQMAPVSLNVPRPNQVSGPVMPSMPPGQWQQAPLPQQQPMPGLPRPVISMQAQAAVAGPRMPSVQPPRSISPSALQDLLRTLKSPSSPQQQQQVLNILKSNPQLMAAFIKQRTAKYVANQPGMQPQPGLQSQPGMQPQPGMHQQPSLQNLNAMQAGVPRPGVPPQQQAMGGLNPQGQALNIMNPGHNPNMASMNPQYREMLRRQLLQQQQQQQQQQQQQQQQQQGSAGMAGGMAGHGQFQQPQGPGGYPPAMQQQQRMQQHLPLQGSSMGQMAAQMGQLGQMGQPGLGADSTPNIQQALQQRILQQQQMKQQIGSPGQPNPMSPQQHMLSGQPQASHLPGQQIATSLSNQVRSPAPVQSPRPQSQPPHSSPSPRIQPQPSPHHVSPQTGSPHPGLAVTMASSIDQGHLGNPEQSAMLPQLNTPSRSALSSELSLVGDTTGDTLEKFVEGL
Summary of the method: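 Primary mouse hepatocytes exposed to 100 μM 8-Br-cAMP, 3 μM compound, 10 μg/ml cycloheximide and 10 μM MG132. FOXO1 protein measured by western blot, band intensity quantified. Three independent experiments.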

Mus musculus [8] = assay: Inhibition of lipogenesis in C57BL/6 mouse supplemented with high-fat diet assessed as decrease in adipocyte size of WAT at 20 mg/kg/day, ip administered for 1 week; format: functional, organism-based; settings: time 1.0 weeks; summary of the method: as §1
Hepatocyte [9] = assay: Inhibition of glucogenesis in mouse primary hepatocytes stimulated with 100 uM 8-Br-cAMP assessed as effect on HNF4alpha mRNA expression at 3 uM measured after 8 hrs by RT-qPCR assay; format: functional, cell-based
Summary of the method: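 Primary mouse hepatocytes treated with 3 μM compound and 100 μM 8-Br-cAMP for 8 h. Trizol RNA, SYBR Green RT-qPCR of the named transcript. Mean ± SEM, three independent experiments.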

## CNC(=O)Nc1ccc2c(c1)CCS21OC(=O)N(CC(=O)N(Cc2ccc(F)cc2)[C@@H](C)C(F)(F)F)C1=O (stereo not given in full)
Hepatocyte [1]
  inhibition: inactive
Mus musculus [2]
  inhibition: Active
Mus musculus [3]
  Activity: Active
Mus musculus [4]
  Activity: Active
Adipocyte
  inhibition: Active
Hepatocyte [5]
  inhibition: Active
Mus musculus [6]
  inhibition: Active
[7]
  inhibition: Active
Mus musculus [8]
  inhibition: Active
Hepatocyte [9]
  inhibition: inactive
